GAA850 FXN act: activators of GAA850 frataxin (FXN) promoter | AID 540364 | activation, % at 6 µM | 360,000 tested, 0.56% active | HEK293 lucGAA850 FXN promoter luciferase reporter, 24 h; percent of 10 µM SAHA response;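 active = activation above the average of all compounds screened plus 3 SD, cutoff fixed separately per campaign, cut at about 7.5% in these data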;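 note: 0% = DMSO wells and 100% = 10 µM SAHA wells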
NR2E3 ag-1: activates human NR2E3 receptor; Q9Y5X4; CHO-S Gal4-NCOR/VP16-NR2E3 two-hybrid, luciferase; inhibition of corepressor binding, % at 3.98 µM; 360,000 tested, 0.35% active; AID 602229;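 active = inhibition above the mean of all tested compounds plus 3 SD, cut at about 70% in these data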;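 note: 0% = DMSO with NR2E3 transfected cells and 100% = cells lacking NR2E3 construct; higher means lower luciferase signal from less NR2E3 corepressor binding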
Target sequence (Q9Y5X4 whole entry, looked up, the tested form may be a part): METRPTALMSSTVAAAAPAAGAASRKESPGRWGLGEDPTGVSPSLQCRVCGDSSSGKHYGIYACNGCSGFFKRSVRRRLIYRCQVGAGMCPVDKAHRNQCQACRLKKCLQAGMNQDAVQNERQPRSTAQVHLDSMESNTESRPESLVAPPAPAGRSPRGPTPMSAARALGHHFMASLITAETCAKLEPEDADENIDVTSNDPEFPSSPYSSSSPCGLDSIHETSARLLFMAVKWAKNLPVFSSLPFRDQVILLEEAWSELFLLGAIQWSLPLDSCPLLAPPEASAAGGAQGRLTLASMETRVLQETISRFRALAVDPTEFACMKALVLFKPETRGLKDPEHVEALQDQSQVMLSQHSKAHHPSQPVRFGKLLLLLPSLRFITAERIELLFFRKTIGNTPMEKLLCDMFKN
V-ATPase pHluor: yeast V-ATPase proton transport regulation by pHLuorin; S. cerevisiae, pHLuorin cytosolic pH fluorescence; response, % at 10 µM; 350,000 tested, 0.37% active; AID 504577; in the data active = response mostly above about 7.3%, no sharp cut-off; inactive = mostly below about 5.4%; note: actives read high
GalR3 antag: blocks the human galanin receptor 3; HEK293 GalR3-CNG cAMP membrane potential fluorescence; galR3 body fused to GalR1 C-terminus; O60755; inhibition, % at 3 µM; AID 651719; 360,000 tested, 0.44% active;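 active = inhibition above the screen-wide average plus 3 SD, cut at about 13% in these data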;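 note: forskolin and galanin both at EC90 stimulate the cells; cAMP rise reported by CNG channel membrane potential dye signal; 0% = forskolin plus galanin with DMSO and 100% = forskolin alone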
Target sequence (O60755 1-299 limits assumed): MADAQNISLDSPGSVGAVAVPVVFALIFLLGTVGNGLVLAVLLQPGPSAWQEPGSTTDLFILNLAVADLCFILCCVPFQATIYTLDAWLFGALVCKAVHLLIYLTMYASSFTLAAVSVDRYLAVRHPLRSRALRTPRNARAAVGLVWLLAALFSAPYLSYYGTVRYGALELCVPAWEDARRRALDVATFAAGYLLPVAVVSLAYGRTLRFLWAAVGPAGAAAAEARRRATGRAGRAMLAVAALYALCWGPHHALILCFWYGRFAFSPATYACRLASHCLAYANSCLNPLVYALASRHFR
NR2E3 ag-2: agonists of human nuclear receptor NR2E3 | AID 2300 | Q9Y5X4 | inhibition of corepressor binding, % at 4.78 µM | GST-NR2E3/biotin-RetCOR TR-FRET, 1536-well | 320,000 tested, 0.12% active;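 active = percent inhibition above the cutoff of mean plus 3 SD of all tested compounds, set per screening campaign, cut at about 20% in these data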;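 note: 0% = DMSO wells and 100% = biotin wells as full block of FRET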
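Format: 1536-well format; test system: GST-NR2E3 and biotin-RetCOR proteins; read-out basis: percent inhibition of TR-FRET ratio; timing: 5 h incubation at 4 °C; detection: time-resolved FRET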
Env fusion inh: blocks HIV Env-driven cell-cell fusion. HeLa-JRFL Env/CEM21 cell fusion, luciferase. inhibition, % at 12.3 µM. 360,000 tested, 1.1% active. AID 651610;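 active = mean replicate inhibition score of at least 50 and every replicate individually at or above 50; inconclusive = only one of the two criteria met; inactive = mean below 50 and not all replicates reaching 50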;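 note: 0% = plate neutral controls and 100% = maraviroc near 300 nM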
NR2E3 ag confirm: confirmation of human NR2E3 agonists; shares compounds with NR2E3 ag-1; CHO-S mammalian two-hybrid NR2E3-NCOR, luciferase luminescence; inhibition, % at 3.98 µM; 2,300 tested, 51% active;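 active = average inhibition above a cutoff equal to the mean inhibition of all tested compounds plus one SD, cut at about 70% in these data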;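 note: 0% = DMSO in NR2E3 cells and 100% = DMSO in cells lacking NR2E3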
GAL4-VP16 luc: GAL4-VP16 reporter inhibition in NR2E3 agonist counterscreen | 2,300 tested, 29% active | shares compounds with NR2E3 ag-1 | CHO-S GAL4-VP16 luciferase reporter, luminescence | inhibition, % at 3.98 µM;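 active = mean inhibition above a cutoff equal to the average over all tested compounds plus one standard deviation, cut at about 70% in these data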;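 note: luciferase from a UAS reporter driven by GAL4-VP16 transactivation; 0% = DMSO with VP16-transfected cells and 100% = DMSO with cells lacking VP16; higher means less reporter light so more repression of VP16 activity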
Starred values were filed as active, the others as inactive; [ ] = remark or other dose. A selection: hits, their analogues and other compounds. The true share with any hit is near 2.2%.

For CCOc1cc(/C=N/Nc2cc(C)nc(-n3nc(C)cc3C)n2)ccc1O the results were GAA850 FXN act -8, NR2E3 ag-1 90*, V-ATPase pHluor 0, GalR3 antag -4, NR2E3 ag-2 0, Env fusion inh -3, NR2E3 ag confirm 3 and GAL4-VP16 luc -11.
For C[C@@H]1CN([C@@H](C)CO)C(=O)Cc2cc(NC(=O)Cc3ccccc3)ccc2O[C@@H]1CN(C)S(C)(=O)=O the results were Env fusion inh 5[16.7 µM].
Screening CC(C)(C)c1ccc(C(=O)O/N=C(\N)c2ccccn2)cc1 returned GAA850 FXN act -14, NR2E3 ag-1 106*, V-ATPase pHluor -1, GalR3 antag -5, NR2E3 ag-2 6, Env fusion inh -33, NR2E3 ag confirm 89* and GAL4-VP16 luc 76*.
Screening CC(=O)Nc1ccc(Nc2cc(C)nc3c(-c4ccccc4)cnn23)cc1 returned GAA850 FXN act -8, NR2E3 ag-1 50, V-ATPase pHluor -3, GalR3 antag -5, NR2E3 ag-2 1, NR2E3 ag confirm 52 and GAL4-VP16 luc -11.
C=CCN(CC=C)C(=S)NC(=O)c1ccc([N+](=O)[O-])cc1 was read as GAA850 FXN act 0, NR2E3 ag-1 66, V-ATPase pHluor 0, GalR3 antag 7, NR2E3 ag-2 3, Env fusion inh -9, NR2E3 ag confirm -6 and GAL4-VP16 luc -10.
`CCCCn1c(NC(=O)c2ccccc2)c(C#N)c2nc3ccccc3nc21` gave GAA850 FXN act -8, NR2E3 ag-1 -9, V-ATPase pHluor 2, GalR3 antag -3 and Env fusion inh 21.
Screening Cc1n[nH]c(C)c1S(=O)(=O)N1CCCC(C(=O)N2CCN(c3ccc(Cl)cc3)CC2)C1 (stereo not given) returned GAA850 FXN act -4, NR2E3 ag-1 13, V-ATPase pHluor -2, GalR3 antag -6, NR2E3 ag-2 3 and Env fusion inh 29.
For COc1cccc(CC(=O)N2CCC(n3nccc3NC(=O)C3CC3)CC2)c1 the results were GAA850 FXN act 0, NR2E3 ag-1 -23, V-ATPase pHluor -1, GalR3 antag 0 and Env fusion inh 3.
Cc1sc2ncn(CCn3cnc4sc(C)c(C)c4c3=O)c(=O)c2c1C was read as GAA850 FXN act -2, NR2E3 ag-1 55, V-ATPase pHluor 5, GalR3 antag -2, NR2E3 ag-2 3, NR2E3 ag confirm 68 and GAL4-VP16 luc 52.
CCC(=O)N1C[C@H](O)COC[C@@H]2O[C@H](CC(=O)N3CCCCC3)CC[C@H]21 was read as Env fusion inh -45[16.7 µM].
`c1ccc(COc2cccc(-c3cc4nc(NCCOc5ccccc5)ccn4n3)c2)cc1` gave GAA850 FXN act -1, NR2E3 ag-1 -18, GalR3 antag -6 and Env fusion inh 23.
For COc1cnc(-c2ccccn2)nc1N(C)C the results were GAA850 FXN act -2, NR2E3 ag-1 63, V-ATPase pHluor -1, GalR3 antag -4, NR2E3 ag-2 1, Env fusion inh -5, NR2E3 ag confirm 52 and GAL4-VP16 luc -13.
`O=S(=O)(N[C@H]1CC[C@H](CCn2cc(C3CC3)nn2)O[C@H]1CO)c1ccc(F)cc1` gave Env fusion inh 3[16.7 µM].
O=C(N[C@@H]1CC[C@H](CCn2cc(-c3ccccn3)nn2)O[C@H]1CO)c1ccc(F)cc1 was read as Env fusion inh -6[16.7 µM].
`CC1(C)Cc2c(sc3c2c(=O)n(-c2ccc(Cl)cc2)c(=O)n3CC(N)=O)CO1` gave GAA850 FXN act -2, NR2E3 ag-1 10, V-ATPase pHluor 3, GalR3 antag -1, NR2E3 ag-2 0 and Env fusion inh -10.
For COc1ccc(C(=O)C[n+]2cc(-c3ccc(OC)cc3)n3c2CCCC3)cc1 the results were GAA850 FXN act 1, NR2E3 ag-1 -7, V-ATPase pHluor 1, GalR3 antag 4, NR2E3 ag-2 1 and Env fusion inh -20.
CC(=O)c1ccc(OCC(=O)NC(=O)NC2CCCCC2)cc1 was read as GAA850 FXN act -1, NR2E3 ag-1 61, V-ATPase pHluor 1, GalR3 antag 3, NR2E3 ag-2 1, NR2E3 ag confirm 22 and GAL4-VP16 luc 55.
Screening CCOC(=O)Cc1n[nH]c(=O)c2ccccc12 returned GAA850 FXN act 4, NR2E3 ag-1 -2, V-ATPase pHluor -1, GalR3 antag -2, NR2E3 ag-2 1 and Env fusion inh -7.
Screening COc1ccc(NC(=O)Nc2ccc3c(c2)C(=O)N([C@H](C)CO)C[C@H](C)[C@H](CN(C)S(=O)(=O)c2ccc(OC)cc2)OCCCC[C@H](C)O3)cc1 returned Env fusion inh -27[16.7 µM].
`Cn1ncc(Cl)c1C(=O)N1CCN(c2ccc(Cl)c(Cl)c2)CC1` gave GAA850 FXN act 2, NR2E3 ag-1 103*, V-ATPase pHluor 2, GalR3 antag -1, NR2E3 ag-2 1, Env fusion inh 16, NR2E3 ag confirm 95* and GAL4-VP16 luc 86*.
Cc1cccc(N2CCN(S(=O)(=O)c3ccc4c(c3)NC(=O)C(C)S4)CC2)c1C (stereo not given) was read as GAA850 FXN act -1, NR2E3 ag-1 53, V-ATPase pHluor 4, GalR3 antag -7, NR2E3 ag-2 -2, Env fusion inh 10, NR2E3 ag confirm 45 and GAL4-VP16 luc 48.
`COCC(=O)Oc1cc(-c2ccc(C)cc2C)c(OC(=O)COC)c(-c2ccc(C)cc2C)c1` gave GAA850 FXN act -4, NR2E3 ag-1 69, V-ATPase pHluor -2, GalR3 antag -6, Env fusion inh -27, NR2E3 ag confirm 24 and GAL4-VP16 luc 8.
For Clc1ccc2c(NCc3cccs3)ncnc2c1 the results were GAA850 FXN act 1, NR2E3 ag-1 19, V-ATPase pHluor 1, GalR3 antag -11, NR2E3 ag-2 0 and Env fusion inh 11.
For Cc1nc(C)c(C(=O)NNS(=O)(=O)c2ccc3ccccc3c2)s1 the results were GAA850 FXN act -1, NR2E3 ag-1 48, V-ATPase pHluor 0, GalR3 antag -2, NR2E3 ag-2 -1, Env fusion inh 33, NR2E3 ag confirm 82* and GAL4-VP16 luc 76*.
CC(=NNC(=S)N1CC2CCC(CC2)C1)c1cnccn1 was read as GAA850 FXN act 4, NR2E3 ag-1 76*, V-ATPase pHluor 3, GalR3 antag -4, Env fusion inh -396, NR2E3 ag confirm -20 and GAL4-VP16 luc -26.
`C[C@@H]1CN([C@@H](C)CO)C(=O)c2cc(NC(=O)c3ccccc3)ccc2O[C@@H](C)CCCCO[C@@H]1CN(C)Cc1ccc(C(=O)O)cc1` gave Env fusion inh -6[16.7 µM].

Compound activity from PubChem.
